Here are results for 4 compounds from article PMC4390068 (Medicinal chemistry research : an international journal for …, 2014).

Entries after “also recorded” stand apart in the source; their conditions may differ. Where two headings read alike, the source gives them in different places.

The test system of series [1] is LPS-activated BV-2 microglial cells. As to the kind of experiment: NO. The settings on record: for IC50: read-out: LPS-NO2 IC50. Type of series: cell-based, murine.
Series [2] is described as follows: Cell viability by resazurin. Type of series: cell-based. As to conditions: mouse.
For series [3], the system named is iNOS protein expression in LPS-activated BV-2 microglial cells. As to the kind of experiment: Inducible NOS protein expression by immunohistochemistry. Type of series: cell-based, murine. As to conditions: LPS-activated BV-2 cells; 4.4 and 8.9 µM chalcone (1). The gist of the method:
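LPS (E. coli O111:B4, 1 µg/ml, 24 h) activated BV-2 cells at 0.5 × 10^6 cells/ml in phenol-red-free DMEM with 5 % FBS and 3 mM L-glutamine. Test compound came from DMSO stock diluted in HBSS + 5 mM HEPES pH 7.4, with final DMSO <0.5 %. Cells were fixed (4 % paraformaldehyde), permeabilised (0.1 % Triton X-100/PBS) and given rabbit N-terminal anti-iNOS, then Alexa Fluor 488 anti-rabbit (each 2 h, 37 °C), with propidium iodide counterstain and confocal imaging. Dexamethasone 1 µM served as comparator.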

For series [4], the system named is LPS-stimulated BV-2 microglia cells. As to the kind of experiment: Inflammatory cytokines Multi-Analyte ELISArray MEM-004A. As to conditions: LPS-activated BV-2 cells, 24 h supernatant. Type of series: cell-based, murine. Put shortly:
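BV-2 cells were activated with E. coli O111:B4 LPS (1 µg/ml) plus test compound (final DMSO <0.5 %). Supernatants taken at 24 h were stored at −20 °C, then incubated with capture antibodies and mixed antigen standards (2 h, RT), biotinylated detection antibodies (1 h, RT), avidin–HRP (30 min) and development reagent. Absorbance was read at 450 nm, corrected at 570 nm. Results are % of LPS controls, mean ± STD, n = 2, Student's t test.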

In the case of `COc1cc(/C=C/C(=O)c2ccc(OC)c(OC)c2O)cc(OC)c1OC` [Compound 1, 2′-hydroxy-3,4,5,3′,4′-pentamethoxychalcone], in series [1] (BV-2 cells, LPS 1 µg/ml), the “NO inhibition / anti-inflammatory effect (in words)” value is given as “complete inhibition of NO”. The same compound came in with a CC50 in series [2] (BV-2 microglial cells) of 18.3 µM. Also, the iNOS protein expression result in series [3] is “reducing iNOS protein expression; also recorded: reduction of iNOS protein”. For the same compound, in series [4], the “IL-1α production and release” value was “attenuated”; the “IL-6 production and release” value is listed as “attenuated”; the “IL-10 production and release” value is “attenuated”.

For `COc1cc(/C=C/C(=O)c2ccccc2O)cc(OC)c1OC` [Compound 2, 2′-hydroxy-3,4,5-trimethoxychalcone], in series [1] (BV-2 cells, LPS 1 µg/ml, 24 h, regression of min. 5 concentrations below 40 µM, n = 4), the IC50 is 2.2 µM.

For the compound `C[C@@H]1C[C@H]2[C@@H]3CCC4=CC(=O)C=C[C@]4(C)[C@@]3(F)[C@@H](O)C[C@]2(C)[C@@]1(O)C(=O)CO` [Dexamethasone, reference compound], in series [2], the CC50 is > 50 µM.

For `CC(=N)NCCCC[C@H](N)C(=O)O` [L-NIL, L-N6-(1-iminoethyl)lysine, reference compound], the 50% inhibitory concentration (IC50) in series [1] (Mus musculus, BV-2, 24 h) was found to be 3.1 µM.
